Bioassay records from PubChem.
HDAC3 inhib = inhibitors of human histone deacetylase 3; inhibition, % at 8.3 µM; O15379; 320,000 tested, 0.15% active; recombinant HDAC3, fluorogenic peptide/trypsin coupled, fluorescence; in the data active means inhibition above about 26%, passing the limit was not always enough; inconclusive means no clear call, values can overlap the other calls
SENP1 inh = inhibitors of human SENP1 SUMO protease catalytic domain; Q9P0U3; recombinant SENP1 catalytic domain, CyPet-SUMO1-YPet FRET cleavage; inhibition, % at 10 µM; 360,000 tested, 0.21% active; AID 624204;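 active means inhibition at least 30% at 10 µM, raw YFP signal under a set limit, fluorescence ratio 0.5 to 1.5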
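Assay system – human recombinant His6-tagged SENP1 catalytic domain enzyme · Input – SENP1 enzyme, 20 pM final · Buffer or medium – Tris pH 8 buffer plus EDTA, NaCl, BME, BSA, NP40, catalase · Schedule – 50 min reaction at room temperature · Technique – FRET read of cyan and yellow fluorescence · Control set – no-enzyme wells low, DMSO-plus-enzyme wells high control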
AHR act = activators of human aryl hydrocarbon receptor; AID 2796; P35869; AHR-responsive luciferase reporter cells, luminescence; activation, % at 5 µM; 320,000 tested, 2.5% active; in the data active means activation above about 47%
Target sequence (P35869 whole entry, looked up): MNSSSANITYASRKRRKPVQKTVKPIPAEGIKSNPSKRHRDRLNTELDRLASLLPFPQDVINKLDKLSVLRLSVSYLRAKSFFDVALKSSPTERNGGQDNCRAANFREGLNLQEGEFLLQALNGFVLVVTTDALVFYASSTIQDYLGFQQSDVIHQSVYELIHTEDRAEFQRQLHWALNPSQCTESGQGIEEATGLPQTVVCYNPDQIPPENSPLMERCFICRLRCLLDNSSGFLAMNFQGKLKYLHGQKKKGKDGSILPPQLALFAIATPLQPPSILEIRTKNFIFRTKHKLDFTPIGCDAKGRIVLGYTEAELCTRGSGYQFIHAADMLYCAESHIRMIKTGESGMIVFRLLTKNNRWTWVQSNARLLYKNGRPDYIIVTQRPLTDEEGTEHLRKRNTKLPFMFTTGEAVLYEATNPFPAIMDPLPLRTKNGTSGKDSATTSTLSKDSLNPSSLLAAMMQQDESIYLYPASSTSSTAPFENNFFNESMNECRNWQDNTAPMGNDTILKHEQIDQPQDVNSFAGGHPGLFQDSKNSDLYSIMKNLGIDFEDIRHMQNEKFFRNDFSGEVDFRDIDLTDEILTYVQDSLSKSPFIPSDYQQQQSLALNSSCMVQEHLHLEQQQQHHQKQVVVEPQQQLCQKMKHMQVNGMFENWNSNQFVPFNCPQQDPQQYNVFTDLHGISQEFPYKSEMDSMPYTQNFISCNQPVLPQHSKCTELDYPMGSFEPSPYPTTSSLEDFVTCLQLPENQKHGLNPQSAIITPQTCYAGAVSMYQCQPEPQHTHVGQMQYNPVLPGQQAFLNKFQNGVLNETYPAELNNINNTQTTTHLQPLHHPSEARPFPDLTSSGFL
GAA850 FXN act = increases GAA850 frataxin promoter reporter activity; HEK293 lucGAA850 FXN promoter luciferase reporter, 24 h; percent of 10 µM SAHA response; AID 540364; 360,000 tested, 0.56% active; activation, % at 6 µM;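 active means activation above the average of all compounds screened plus 3 SD, cutoff fixed separately per campaign, cut at about 7.5% in these data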
M18AAP inhibitor = PfM18AAP enzyme inhibition; recombinant PfM18AAP, H-Glu-NHMec fluorogenic cleavage; inhibition, % at 7.35 µM; 290,000 tested, 1.2% active;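 active means inhibition above the campaign mean inhibition over all tested compounds plus 3 SD, cut at about 28% in these data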
CTSL1 counter = cathepsin L1 inhibition, PFM18AAP counter-screen; AID 1906; inhibition, % at 5.96 µM; 300,000 tested, 0.49% active; recombinant F. hepatica cathepsin L1, Z-Leu-Arg-MCA fluorescence;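 active means inhibition above the mean of all tested compounds plus 3 SD, set per screening campaign, cut at about 17% in these data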
AHR act cf = confirmation of human aryl hydrocarbon receptor activators | human cells, AHR-responsive luciferase reporter, luminescence | shares compounds with AHR act | 2,300 tested, 87% active | activation, % at 9 µM; in the data active means activation above about 49%;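 further: HepG2 hepatoma cells carrying a DRE-driven firefly luciferase reporter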
PXR counter = activates human PXR in AHR activator counter-screen. activation, % at 11.6 µM. 2,300 tested, 88% active. AID 434939. cell-based PXR reporter, luciferase luminescence. shares compounds with AHR act; in the data active means activation above about 11%;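 further: human hepatoma DPX-2 cells expressing full-length human PXR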
Of the large screens only hits and unclear results are named; the others gave an inactive call (follow-up assays come after a bar, where shown). Most compounds without a hit are left out; they make up all but 4.2% or so of the library.

S=C(NNc1ccc2ccccc2c1)NC1CCCCC1	AHR act 108 | AHR act cf 90 | PXR counter 99
O=c1c2cc([N+](=O)[O-])ccc2sn1-c1ccccc1	none (no result: HDAC3 inhib, AHR act, M18AAP inhibitor, CTSL1 counter)
O=C(/C=C/c1ccc(Cl)cc1Cl)NC(=S)Nc1ccc(CN2CCOCC2)cc1	AHR act 105 | AHR act cf inactive | PXR counter 83
COc1cccc(-c2nc(C(N)=O)c3[nH]c(=O)n(-c4cccc(Cl)c4)c3n2)c1OC	AHR act 89 | AHR act cf 93 | PXR counter 31
CC1(C(=O)CSc2nc3ccccc3[nH]2)CCC(=O)O1 (centres undefined)	none
O=C1c2cc(F)ccc2-n2c1nc1ccccc1c2=O	AHR act 100, CTSL1 counter 17 | AHR act cf inactive | PXR counter inactive
COc1ccc(NC(=O)c2ccc(Cl)nc2)cc1S(=O)(=O)N1CCCCC1	AHR act 121 | AHR act cf 85 | PXR counter 63
COc1ccc(/C=C/c2ccc3cccc(O)c3n2)cc1Br	none
COC(=O)C1=CN(c2ccc(C(C)(C)C)cc2)C(N)=C(C#N)C1c1ccccc1F (centres undefined)	none (no result: HDAC3 inhib, AHR act, GAA850 FXN act, M18AAP inhibitor, CTSL1 counter)
COc1cccc(-n2c(N)c(-c3nc4ccccc4[nH]3)sc2=S)c1	AHR act 89 | AHR act cf 130 | PXR counter 97
COc1ccc(/C=N/NC(=O)c2nc(Cl)c(Cl)c(N)c2Cl)cc1COc1ccccc1F	AHR act 116 | AHR act cf 99 | PXR counter 105
COc1ccc(NC(=O)c2ccco2)cc1NC(=O)c1ccc(C)cc1	AHR act 93 | AHR act cf 106 | PXR counter 13
C=CCNc1nc2ccccc2c(=O)[nH]1	AHR act 94 | AHR act cf inactive | PXR counter inactive
COc1ccc(OCCN2C(=O)c3ccccc3C2=O)cc1	none
CC(NC(=O)CNC(=O)c1cccs1)c1cccc(C(F)(F)F)c1 (centres undefined)	none (no result: M18AAP inhibitor, CTSL1 counter)
COc1ccc(C(=O)OC2C(OC)OCC(O)C2O)cc1 (centres undefined)	none (no result: HDAC3 inhib, AHR act, M18AAP inhibitor, CTSL1 counter)
CCc1nc2ccc(C(=O)N(C)CCCN(C)C)cn2c1N(C=O)CCC(C)C	none (no result: HDAC3 inhib, AHR act, M18AAP inhibitor, CTSL1 counter)
CCc1ccc(/C=N/NC(=O)c2c[nH]c3ccccc23)s1	AHR act 85 | AHR act cf inactive | PXR counter 42
CNC(=O)C(=O)NCCC1CCCCN1S(=O)(=O)c1cccs1 (centres undefined)	none (no result: HDAC3 inhib, M18AAP inhibitor)
CC(=O)c1noc(C)c1C(=O)Nc1nccs1	AHR act 103 | AHR act cf 81
Cc1cccc(C(=O)Nc2ccc3ccccc3c2)c1	none
O=C1NC(c2ccncc2)Nc2ccccc21 (centres undefined)	none (no result: SENP1 inh)
Cc1nc(-c2ccccc2)nc2n[nH]c(N)c12	AHR act 112 (no result: M18AAP inhibitor) | AHR act cf 138 | PXR counter inactive
[O-][n+]1c2ccccc2c2n1CCN=C2c1ccc(Cl)cc1	AHR act 102 (no result: M18AAP inhibitor) | AHR act cf 115 | PXR counter 12
CN(C)/C=C/C(=O)c1ccccc1	none
COc1ccc(/C=C2\SC(=S)N(c3cccnc3)C2=O)cc1	none
CC(C)Oc1ccc(S(=O)(=O)N2CCOCC2)cc1NC(=O)c1cc([N+](=O)[O-])ccc1N1CCOCC1	none (no result: M18AAP inhibitor)
Cc1ccc(NC(=O)N2CCc3ccccc3C2)cc1	none
OCCNc1nc(-c2ccccc2)nc2c1oc1ccccc12	AHR act 104 | AHR act cf 96 | PXR counter 26
CCCNC(=O)N1C[C@H](O)COC[C@@H]2O[C@@H](CC(=O)NCCCN3CCOCC3)CC[C@H]21	none (no result: HDAC3 inhib, AHR act, GAA850 FXN act, M18AAP inhibitor, CTSL1 counter)
CN1CCN(c2ccc(-c3cc(NC=O)c4ncc(-c5ccccc5)n4c3)cc2)CC1	none (no result: HDAC3 inhib, AHR act, M18AAP inhibitor, CTSL1 counter)
Cc1ccccc1C(=O)NNC(=O)c1cccn1C	none (no result: M18AAP inhibitor)
CCOc1ccc(Nc2nc3ccccc3n3nnnc23)cc1	AHR act 132 | AHR act cf 85 | PXR counter 16
CCOc1cccc(C(=O)Nc2ccc3[nH]ncc3c2)c1	AHR act 93 | AHR act cf inactive | PXR counter 23
O=C(O)Cn1cc(/C=C2\SC(=O)N(c3ccccc3)C2=O)c2ccccc21	none
CC(C)c1ccc(NC(=O)c2ccc(Br)o2)cc1	AHR act 99 | AHR act cf 107 | PXR counter 35
Cc1ccc(NC(=S)N2CCN(CCN3C(=O)c4cccc5cccc(c45)C3=O)CC2)cc1	AHR act 107 | AHR act cf 110 | PXR counter 57
O=C1c2ccccc2C(=O)N1CCC1=CCCCC1	AHR act 103 | AHR act cf 121 | PXR counter 17
F[B-](F)(F)c1cncc2ccccc12	none (no result: HDAC3 inhib, AHR act, M18AAP inhibitor, CTSL1 counter)
O=C(Nc1cccc(-c2nc3cc(Cl)ccc3o2)c1)C1CCCO1 (centres undefined)	AHR act 118 | AHR act cf 126
COc1ccc(C2CC(c3cccs3)=NN2C(=O)CSc2nc3ccccc3o2)cc1 (centres undefined)	AHR act 93 (no result: HDAC3 inhib) | AHR act cf 50 | PXR counter 45
O=C(NC1CCCCC1)C(c1ccncc1)n1c(=O)c(-c2cc3ccccc3[nH]2)nc2ccccc21 (centres undefined)	none (no result: HDAC3 inhib, AHR act, GAA850 FXN act, M18AAP inhibitor, CTSL1 counter)
Cc1ccc(C(=O)Nc2ccc3c(c2)OCO3)o1	AHR act 122 | AHR act cf 108 | PXR counter 39
CCOc1ccccc1CNC(=O)C1CCN(S(=O)(=O)N2CCC(C)CC2)CC1	none (no result: HDAC3 inhib, AHR act, M18AAP inhibitor, CTSL1 counter)
O=c1[nH]c2ccccc2c2nc3ccccn3c12	AHR act 91 | AHR act cf 117 | PXR counter 19
COc1ccc(/C=N\NC(=O)c2ccccc2F)cc1COc1ccc(F)cc1F	none
Cc1cc(/C=C(\C#N)C(=O)NC2CCCCCC2)c(C)[nH]1	none
O=c1[nH]c(CSc2ccccn2)nc2ccccc12	none
O=C(NCCCN1CCCC1)c1ccc2c(c1)N(Cc1ccccc1)CCS2	none
NN=C1c2ccccc2C(=O)C1C(=O)C(c1ccccc1)c1ccccc1 (centres undefined)	none (no result: HDAC3 inhib, AHR act, M18AAP inhibitor, CTSL1 counter)
Clc1ccc(-c2cn3cc(Cl)ccc3n2)cc1	AHR act 87.5 | AHR act cf 123.9 | PXR counter 19.2
COc1ccc(-c2oc3ccc(N4CCOCC4)cc3c2C#Cc2ccc(N)cc2)cc1	AHR act 94.6 (no result: M18AAP inhibitor) | AHR act cf 51.8
O=C(Nc1ccc(CN2CCOCC2)cc1)c1ccc(-c2cccc(Cl)c2)o1	none
COC(=O)Cn1cnc2c(cnn2-c2ccc(C)cc2)c1=O	none
Cc1cc(OC(C)C(=O)Nc2ccccc2C(=O)N2CCCC2)ccc1Cl (centres undefined)	none
